Data on 8 molecules can be found in ChEMBL document CHEMBL1156555, “Synthesis and anti-inflammatory activity of 2-aryloxy methyl oxazolines” (Bioorg Med Chem Lett, 2008).

The subject of one data set is Rattus norvegicus. The data set can be described thus: Antiinflammatory activity in albino rat assessed as inhibition of carrageenan-induced paw edema at 40 mg/kg, po administered 30 mins prior to challenge relative to control.
Conditions: not given
Type of data set: functional. The method in brief: (§1)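 Groups of five rats (200–230 g) were dosed orally. After 30 min, 0.2 ml of 1% carrageenan in 0.9% NaCl was injected subcutaneously into the hind-paw plantar aponeurosis. Paw volume was read by water plethysmometer before and at 3 h. % inhibition = (1 − vt/vc) × 100, using mean relative oedema changes against five carrageenan-only controls.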
In general terms: Carrageenan injected into the paw causes an acute inflammation.
As to `Fc1ccccc1OCC1=NCCO1`, the inhibition in vivo – broadly, the change of the read-out against control, counted positive when it falls – at 40 mg/kg came to 30.5%.

Regarding `COc1ccc(OCC2=NCCO2)cc1`, the inhibition in vivo at 40 mg/kg amounted to 33.2%.

`O=[N+]([O-])c1ccccc1OCC1=NCCO1`: the inhibition in vivo at 40 mg/kg is 35.5%.

For `CC(=O)Oc1ccccc1C(=O)O` [ASPIRIN], the inhibition in vivo at 40 mg/kg was determined as 35.5%.

Turning to `Fc1ccc(OCC2=NCCO2)cc1`, the inhibition in vivo at 40 mg/kg amounted to 30.2%.

In the case of `Clc1ccc(OCC2=NCCO2)cc1`, the inhibition in vivo at 40 mg/kg is 48.2%.

Turning to `O=[N+]([O-])c1ccc(OCC2=NCCO2)cc1`, the inhibition in vivo at 40 mg/kg came out at 30.4%.

`Brc1ccc(OCC2=NCCO2)cc1`: the inhibition in vivo at 40 mg/kg is 48.5%.

The subject of a further data set is Rattus norvegicus. The data set can be described thus: Toxic ulcerogenic effect in albino rat assessed as incidence of hyperemia at 400 mg/kg, po. Format: toxicity, organism-based. As to conditions: in vivo. Also noted: dose 400 mg/kg, route oral. The method in brief: (§2)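 Rats (200–230 g) in groups of 10 were fasted 24 h, then given the compound orally. They were killed 5 h after dosing. Stomach and small intestine were examined under a microscope for hyperemia, epithelial shedding, petechiae, frank haemorrhage, and erosion or ulceration with or without perforation. Any of these criteria counted as ulcerogenic.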
`Fc1ccccc1OCC1=NCCO1`: the Activity is 80%.

Consider `COc1ccc(OCC2=NCCO2)cc1`, for which the Activity is given as 90%.

Consider `O=[N+]([O-])c1ccccc1OCC1=NCCO1`, for which the Activity worked out at 90%.

Turning to `CC(=O)Oc1ccccc1C(=O)O` [ASPIRIN], the Activity is on record as 90%.

For `Fc1ccc(OCC2=NCCO2)cc1`, the Activity is on record as 50%.

As to `Clc1ccc(OCC2=NCCO2)cc1`, the Activity came out at 90%.

With `O=[N+]([O-])c1ccc(OCC2=NCCO2)cc1`, the Activity turned out to be 100%.

Consider `Brc1ccc(OCC2=NCCO2)cc1`, for which the Activity worked out at 100%.

For another data set, the system named is Rattus norvegicus. Description: Toxic ulcerogenic effect in albino rat assessed as incidence of hyperemia at 200 mg/kg, po. Type of data set: toxicity, organism-based. Also noted: dose 200 mg/kg, route oral. As to conditions: in vivo. The method in brief:
as §2
Turning to `Fc1ccccc1OCC1=NCCO1`, the Activity turned out to be 60%.

`COc1ccc(OCC2=NCCO2)cc1`: the Activity is listed as 70%.

`O=[N+]([O-])c1ccccc1OCC1=NCCO1`: the Activity is given as 55%.

For `CC(=O)Oc1ccccc1C(=O)O` [ASPIRIN], the Activity is 60%.

As for `Fc1ccc(OCC2=NCCO2)cc1`, the Activity turned out to be 40%.

Take `Clc1ccc(OCC2=NCCO2)cc1`: the Activity amounted to 60%.

In the case of `O=[N+]([O-])c1ccc(OCC2=NCCO2)cc1`, the Activity amounted to 70%.

Regarding `Brc1ccc(OCC2=NCCO2)cc1`, the Activity is recorded as 80%.

The test system of another data set is Rattus norvegicus. The data set can be described thus: Antiinflammatory activity in albino rat assessed as inhibition of carrageenan-induced paw edema at 20 mg/kg, po administered 30 mins prior to challenge relative to control. Format: functional.
Conditions: not given
The essentials: as §1
As for `Fc1ccccc1OCC1=NCCO1`, the inhibition in vivo at 20 mg/kg was determined as 20.6%.

As to `COc1ccc(OCC2=NCCO2)cc1`, the inhibition in vivo at 20 mg/kg was 16.6%.

In the case of `O=[N+]([O-])c1ccccc1OCC1=NCCO1`, the inhibition in vivo at 20 mg/kg turned out to be 20.5%.

Turning to `CC(=O)Oc1ccccc1C(=O)O` [ASPIRIN], the inhibition in vivo at 20 mg/kg came out at 30.4%.

In the case of `Fc1ccc(OCC2=NCCO2)cc1`, the inhibition in vivo at 20 mg/kg worked out at 18.5%.

On to `Clc1ccc(OCC2=NCCO2)cc1`, for which the inhibition in vivo at 20 mg/kg amounted to 30.3%.

Regarding `O=[N+]([O-])c1ccc(OCC2=NCCO2)cc1`, the inhibition in vivo at 20 mg/kg worked out at 29.2%.

For the molecule `Brc1ccc(OCC2=NCCO2)cc1`, the inhibition in vivo at 20 mg/kg stood at 35.5%.

For the next data set, the system named is Rattus norvegicus. The data set can be described thus: Toxic ulcerogenic effect in albino rat assessed as incidence of ulcer at 400 mg/kg, po. Type of data set: toxicity, organism-based. Also noted: dose 400 mg/kg, route oral. As to conditions: in vivo. The method in brief:
as §2
Turning to `Fc1ccccc1OCC1=NCCO1`, the Activity is reported as 20%.

`COc1ccc(OCC2=NCCO2)cc1`: the Activity was found to be 15%.

With `O=[N+]([O-])c1ccccc1OCC1=NCCO1`, the Activity is reported as 45%.

For the molecule `CC(=O)Oc1ccccc1C(=O)O` [ASPIRIN], the Activity is given as 90%.

With `Fc1ccc(OCC2=NCCO2)cc1`, the Activity amounted to 75%.

With `Clc1ccc(OCC2=NCCO2)cc1`, the Activity is on record as 12%.

Regarding `O=[N+]([O-])c1ccc(OCC2=NCCO2)cc1`, the Activity was determined as 20%.

On to `Brc1ccc(OCC2=NCCO2)cc1`, for which the Activity was found to be 15%.

In the next data set the test system is Rattus norvegicus. Description: Toxic ulcerogenic effect in albino rat assessed as incidence of ulcer at 100 mg/kg, po. Format: toxicity, organism-based. The settings on record: in vivo. Also noted: dose 100 mg/kg, route oral. The essentials:
as §2
Regarding `Fc1ccccc1OCC1=NCCO1`, the Activity was determined as 10%.

As to `COc1ccc(OCC2=NCCO2)cc1`, the Activity turned out to be 5%.

As to `O=[N+]([O-])c1ccccc1OCC1=NCCO1`, the Activity is 20%.

In the case of `CC(=O)Oc1ccccc1C(=O)O` [ASPIRIN], the Activity amounted to 80%.

Consider `Fc1ccc(OCC2=NCCO2)cc1`, for which the Activity was found to be 50%.

With `Clc1ccc(OCC2=NCCO2)cc1`, the Activity is recorded as 10%.

On to `O=[N+]([O-])c1ccc(OCC2=NCCO2)cc1`, for which the Activity amounted to 10%.

For `Brc1ccc(OCC2=NCCO2)cc1`, the Activity was 5%.

For a further data set, the system named is Rattus norvegicus. Description: Antiinflammatory activity in albino rat assessed as inhibition of carrageenan-induced paw edema at 80 mg/kg, po administered 30 mins prior to challenge relative to control.
Conditions: not given
Format: functional. The essentials: as §1
In the case of `Fc1ccccc1OCC1=NCCO1`, the inhibition in vivo at 80 mg/kg was 60.1%.

With `COc1ccc(OCC2=NCCO2)cc1`, the inhibition in vivo at 80 mg/kg amounted to 64.1%.

In the case of `O=[N+]([O-])c1ccccc1OCC1=NCCO1`, the inhibition in vivo at 80 mg/kg came out at 50.5%.

Regarding `CC(=O)Oc1ccccc1C(=O)O` [ASPIRIN], the inhibition in vivo at 80 mg/kg stood at 59.6%.

As to `Fc1ccc(OCC2=NCCO2)cc1`, the inhibition in vivo at 80 mg/kg is 40.5%.

Consider `Clc1ccc(OCC2=NCCO2)cc1`, for which the inhibition in vivo at 80 mg/kg was 94.1%.

For `O=[N+]([O-])c1ccc(OCC2=NCCO2)cc1`, the inhibition in vivo at 80 mg/kg is 77.1%.

For `Brc1ccc(OCC2=NCCO2)cc1`, the inhibition in vivo at 80 mg/kg stood at 60.1%.

In another data set the test system is Rattus norvegicus. Description: Toxic ulcerogenic effect in albino rat assessed as incidence of hyperemia at 100 mg/kg, po. Format: toxicity, organism-based. Also noted: dose 100 mg/kg, route oral. As to conditions: in vivo. The essentials: as §2
Consider `Fc1ccccc1OCC1=NCCO1`, for which the Activity amounted to 40%.

Consider `COc1ccc(OCC2=NCCO2)cc1`, for which the Activity came to 50%.

As for `O=[N+]([O-])c1ccccc1OCC1=NCCO1`, the Activity is reported as 30%.

Take `CC(=O)Oc1ccccc1C(=O)O` [ASPIRIN]: the Activity was 30%.

As for `Fc1ccc(OCC2=NCCO2)cc1`, the Activity is listed as 25%.

On to `Clc1ccc(OCC2=NCCO2)cc1`, for which the Activity amounted to 30%.

For the molecule `O=[N+]([O-])c1ccc(OCC2=NCCO2)cc1`, the Activity is recorded as 50%.

For `Brc1ccc(OCC2=NCCO2)cc1`, the Activity is listed as 60%.

The next data set relates to Rattus norvegicus. The data set can be described thus: Antiinflammatory activity in po dosed albino rat assessed as inhibition of carrageenan-induced paw edema administered 30 mins prior to challenge. Type of data set: functional.
Conditions: not given
Take `Fc1ccccc1OCC1=NCCO1`: the ED50 – broadly, the midpoint of the dose-response relation – came out at 76.2 mg/kg.

In the case of `COc1ccc(OCC2=NCCO2)cc1`, the ED50 worked out at 77.2 mg/kg.

Regarding `O=[N+]([O-])c1ccccc1OCC1=NCCO1`, the ED50 stood at 70.1 mg/kg.

In the case of `Fc1ccc(OCC2=NCCO2)cc1`, the ED50 stood at 75.5 mg/kg.

For the molecule `Clc1ccc(OCC2=NCCO2)cc1`, the ED50 amounted to 51.2 mg/kg.

As to `O=[N+]([O-])c1ccc(OCC2=NCCO2)cc1`, the ED50 was 60.5 mg/kg.

`Brc1ccc(OCC2=NCCO2)cc1`: the ED50 came to 65.5 mg/kg.

Another data set is filed under the species Oryctolagus cuniculus. Description: Inhibition of cyclooxygenase in rabbit colon microsomes assessed as reduction in conversion of arachidonic acid to PGE2 at 10 uM by liquid scintillation spectrometry relative to control.
Conditions: not given
The essentials:
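Rabbit distal colon mucosa (2–3 g) was homogenized in 0.1 M Tris pH 8.0, and the microsomal pellet was used fresh. Microsomes were incubated with the test agent for 10 min at 37 °C in Tris-HCl pH 8.0 with 2 mM reduced glutathione, L-tryptophan and hematin. Products were separated by isocratic HPLC (150 mM orthophosphoric acid pH 3.5, 30% acetonitrile; UV 214 nm), and PGE2-co-eluting radioactivity was counted by liquid scintillation.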
With `Fc1ccccc1OCC1=NCCO1`, the inhibition – broadly, how much of the control response was suppressed – amounted to 65%.

On to `COc1ccc(OCC2=NCCO2)cc1`, for which the inhibition stood at 70%.

Turning to `O=[N+]([O-])c1ccccc1OCC1=NCCO1`, the inhibition was determined as 30%.

As to `CC(=O)Oc1ccccc1C(=O)O` [ASPIRIN], the inhibition stood at 65%.

For the molecule `O=[N+]([O-])c1ccc(OCC2=NCCO2)cc1`, the inhibition came to 85%.

As to `Brc1ccc(OCC2=NCCO2)cc1`, the inhibition is 60%.

System in another data set: not listed separately
Description: Acute toxicity in albino rat assessed as mortality after 24 hrs. Format: organism-based. As to conditions: in vivo, read-out: ALD50. The method in brief:
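Albino rats (200–230 g), groups of 10, given test compounds intraperitoneally at several dose levels. Percent mortality per group recorded 24 h after dosing. ALD50 calculated from the mortality data by a previously described method.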
Turning to `Fc1ccccc1OCC1=NCCO1`, the LD50 at 24 h is more than 1000 mg/kg.

In the case of `COc1ccc(OCC2=NCCO2)cc1`, the LD50 at 24 h is more than 1000 mg/kg.

In the case of `O=[N+]([O-])c1ccccc1OCC1=NCCO1`, the LD50 at 24 h was more than 1000 mg/kg.

In the case of `Fc1ccc(OCC2=NCCO2)cc1`, the LD50 at 24 h is more than 1000 mg/kg.

As for `Clc1ccc(OCC2=NCCO2)cc1`, the LD50 at 24 h is more than 1000 mg/kg.

In the case of `O=[N+]([O-])c1ccc(OCC2=NCCO2)cc1`, the LD50 at 24 h is more than 1000 mg/kg.

`Brc1ccc(OCC2=NCCO2)cc1`: the LD50 at 24 h is more than 1000 mg/kg.

The subject of the next data set is Rattus norvegicus. The data set can be described thus: Toxic ulcerogenic effect in albino rat assessed as incidence of ulcer at 200 mg/kg, po. Also noted: dose 200 mg/kg, route oral. Type of data set: toxicity, organism-based. As to conditions: in vivo. The essentials:
as §2
Regarding `Fc1ccccc1OCC1=NCCO1`, the Activity came out at 15%.

Turning to `COc1ccc(OCC2=NCCO2)cc1`, the Activity was 10%.

In the case of `O=[N+]([O-])c1ccccc1OCC1=NCCO1`, the Activity amounted to 25%.

`CC(=O)Oc1ccccc1C(=O)O` [ASPIRIN]: the Activity is 90%.

On to `Fc1ccc(OCC2=NCCO2)cc1`, for which the Activity was found to be 25%.

Take `Clc1ccc(OCC2=NCCO2)cc1`: the Activity was determined as 20%.

With `O=[N+]([O-])c1ccc(OCC2=NCCO2)cc1`, the Activity came to 15%.

On to `Brc1ccc(OCC2=NCCO2)cc1`, for which the Activity turned out to be 10%.
